Data taken from ChEMBL document CHEMBL1123314, “Adriamycin analogues. Preparation and biological evaluation of some N-(trifluoroacetyl)-14-O-[(N-acetylamino)acyl]adriamycin derivatives” (J Med Chem, 1986).

Legend:
[1] = Half-life time of the compound; type: ADME
CCRF-CEM = test: In vitro antitumor activity in CCRF-CEM culture of human leukemic lymphocytes; type: functional; conditions: read-out: ID50 (the source's name)
Method in brief: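 CCRF-CEM human leukemic lymphoblasts were grown in suspension in Eagle's MEM with 10% fetal bovine serum and exposed to drug continuously for 48 h. ID50 is the concentration giving 50% reduction in growth relative to untreated control cultures.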

Mus musculus = test: Compound was evaluated in vivo for antileukemic activity in B6D2F1 male mice; type: functional
Method in brief: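 P388 leukemia model, run essentially per NCI standard protocols: 10⁶ tumor cells injected ip into B6D2F1 male mice on day 0. Drug given ip once daily for 4 days starting day 1; highest dose tested 50 mg/kg per day. Read-out is percent increase in life span (ILS) versus untreated controls, with long-term survivors (>40 days) noted.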

% hydrolysis in 60 min [2] = test: % hydrolysis in 60 min
% hydrolysis in 60 min [3] = test: % hydrolysis in 60 min; remark: listed apart in the source

SMILES	half-life [1]	IC50 (CCRF-CEM)	ILS (Mus musculus)	% hydrolysis at 1 h (% hydrolysis in 60 min [2])	% hydrolysis at 1 h (% hydrolysis in 60 min [3])
COc1cccc2c1C(=O)c1c(O)c3c(c(O)c1C2=O)C[C@@](O)(C(=O)COC(=O)C(C)NC(C)=O)C[C@@H]3OC1CC(NC(=O)C(F)(F)F)C(O)C(C)O1 (some centres undefined)	18 min	150 nM	163%		
CCCCC(=O)OCC(=O)[C@]1(O)Cc2c(O)c3c(c(O)c2[C@@H](OC2CC(NC(=O)C(F)(F)F)C(O)C(C)O2)C1)C(=O)c1c(OC)cccc1C3=O (some centres undefined)		230 nM			
COc1cccc2c1C(=O)c1c(O)c3c(c(O)c1C2=O)C[C@@](O)(C(=O)COC(=O)C(Cc1ccccc1)NC(C)=O)C[C@@H]3OC1CC(NC(=O)C(F)(F)F)C(O)C(C)O1 (some centres undefined)	14 min	90 nM	173%		
COc1cccc2c1C(=O)c1c(O)c3c(c(O)c1C2=O)C[C@@](O)(C(=O)COC(=O)C(CCSC)NC(C)=O)C[C@@H]3OC1CC(NC(=O)C(F)(F)F)C(O)C(C)O1 (some centres undefined)	38 min	830 nM	136%		
COc1cccc2c1C(=O)c1c(O)c3c(c(O)c1C2=O)C[C@@](O)(C(=O)COC(=O)CC(NC(C)=O)C(=O)O)C[C@@H]3OC1CC(NC(=O)C(F)(F)F)C(O)C(C)O1 (some centres undefined)	18 min	1000 nM			
COc1cccc2c1C(=O)c1c(O)c3c(c(O)c1C2=O)C[C@@](O)(C(=O)COC(=O)CCC(NC(C)=O)C(=O)O)C[C@@H]3OC1CC(NC(=O)C(F)(F)F)C(O)C(C)O1 (some centres undefined)	16 min	160 nM			
COc1cccc2c1C(=O)c1c(O)c3c(c(O)c1C2=O)C[C@@](O)(C(=O)COC(=O)CNC(C)=O)C[C@@H]3OC1CC(NC(=O)C(F)(F)F)C(O)C(C)O1 (some centres undefined)	10 min	140 nM	105%		
COc1cccc2c1C(=O)c1c(O)c3c(c(O)c1C2=O)C[C@@](O)(C(=O)COC(=O)CCC(NC(C)=O)C(N)=O)C[C@@H]3OC1CC(NC(=O)C(F)(F)F)C(O)C(C)O1 (some centres undefined)	24 min	120 nM			
COc1cccc2c1C(=O)c1c(O)c3c(c(O)c1C2=O)C[C@@](O)(C(=O)COC(=O)CNC(=O)c1ccccc1)C[C@@H]3OC1CC(NC(=O)C(F)(F)F)C(O)C(C)O1 (some centres undefined)	3.5 min	120 nM			
COc1cccc2c1C(=O)c1c(O)c3c(c(O)c1C2=O)C[C@@](O)(C(=O)CO)C[C@@H]3O[C@H]1C[C@H](N)[C@H](O)[C@H](C)O1 [DOXORUBICIN]		30 nM	145%		
COc1cccc2c1C(=O)c1c(O)c3c(c(O)c1C2=O)C[C@@](O)(C(=O)COC(=O)C(NC(C)=O)C(C)C)C[C@@H]3OC1CC(NC(=O)C(F)(F)F)C(O)C(C)O1 (some centres undefined)		140 nM		8%	
COc1cccc2c1C(=O)c1c(O)c3c(c(O)c1C2=O)C[C@@](O)(C(=O)COC(=O)C1CCCN1C(C)=O)C[C@@H]3OC1CC(NC(=O)C(F)(F)F)C(O)C(C)O1 (some centres undefined)		300 nM			4%
COc1cccc2c1C(=O)c1c(O)c3c(c(O)c1C2=O)C[C@@](O)(C(=O)COC(=O)C(CC(C)C)NC(C)=O)C[C@@H]3OC1CC(NC(=O)C(F)(F)F)C(O)C(C)O1 (some centres undefined)	65 min	150 nM			
